From PubChem
RGS4 act – RGS4 potentiation or activation; HEK293 M3R/inducible RGS4, carbachol calcium flux Fluo4; stronger effect = lower value; B-score at 10 µM; 0.92% of 310,000 active;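 active = B-score of the integrated calcium signal more than 4 SD below the library mean, with starting fluorescence not abnormally high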;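 note: negative B-score means reduced calcium response which marks RGS4 activation or potentiation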
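Assay system: Inducible-RGS4 HEK293 cells carrying M3 receptor | Schedule: Compound preincubation 20 min at room temperature before agonist | Signal: Kinetic calcium fluorescence imaging with Fluo4-AM dye, 2 µM | Read-out basis: B score from integrated fluorescence ratio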
MrgX1 PAM – allosterically activates human MrgX1 receptor signaling; AID 588675; 0.63% of 310,000 active; MrgX1-HEK293, Fluo-4 calcium flux, FDSS; stronger effect = higher value; B-score at 10 µM;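 active = plate-corrected calcium response at least 3 library SD above typical, normal starting fluorescence, not activating the receptor alone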;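 note: compound read alongside a low EC10 to EC30 dose of BAM8-22 agonist; peak minus trough fluorescence over baseline measured at the second addition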
Target sequence (Q96LB2 whole entry, looked up): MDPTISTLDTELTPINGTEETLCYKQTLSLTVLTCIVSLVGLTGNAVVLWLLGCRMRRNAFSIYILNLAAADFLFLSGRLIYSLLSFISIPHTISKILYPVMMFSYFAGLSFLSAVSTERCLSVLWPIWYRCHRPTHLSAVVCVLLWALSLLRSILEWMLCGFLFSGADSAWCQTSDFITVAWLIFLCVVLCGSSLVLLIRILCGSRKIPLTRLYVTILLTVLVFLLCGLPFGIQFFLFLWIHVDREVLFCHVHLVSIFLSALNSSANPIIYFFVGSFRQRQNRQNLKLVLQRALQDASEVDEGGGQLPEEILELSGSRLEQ
MrgX1 antag – antagonists of human MrgX1 receptor | Q96LB2 | MRGX1-HEK293 calcium flux, Fluo-4, BAM8-22 antagonism; stronger effect = lower value | B-score at 10 µM | 1.3% of 310,000 active | AID 588676;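 active = calcium-response B-score plate-corrected more than 3 library SD below zero, starting fluorescence within 5 deviations, no agonist response on first addition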;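 note: peak minus trough fluorescence over baseline after final BAM8-22 challenge near maximal dose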
RGS4 block – inhibitors of human RGS4; HEK293 M3R/RGS4 inducible, Fluo-4 calcium flux; stronger effect = higher value; triggered by carbachol at its EC20; B-score at 10 µM; 0.45% of 310,000 active;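 active = B-score, a plate-corrected calcium signal, over three deviations above library mean, with baseline fluorescence within five deviations of library mean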;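 note: RGS4 expression induced by doxycycline in cells with stable M3 receptor; B-score is computed from the integrated fluorescence ratio over baseline after carbachol; higher B-score means a larger calcium signal and so more RGS4 inhibition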
MrgX1 agonist – human MrgX1 receptor agonism, primary screen; 0.44% of 310,000 active; AID 588627; Q96LB2; B-score at 10 µM; MrgX1-HEK293 cells, Fluo-4 calcium fluorescence, agonist mode; stronger effect = higher value;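 active = calcium response B-score plate-corrected fluorescence ratio at least 3 library SD, with starting fluorescence B-score inside 5 SD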
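times = overnight plating, then 30 min 37 °C plus 30 min room-temperature dye loading | assay system = stable human MrgX1 HEK293 cell line | input = fifteen thousand cells per well | signal = kinetic calcium dye fluorescence, Fluo-4 NW | dosing = compound delivered in addition one of three | read-out = B-scored fluorescence response ratio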
MrgX1 ag reconf – confirmation of human MrgX1 receptor agonists | shares compounds with MrgX1 agonist | MrgX1-HEK293, Fluo-4 calcium fluorescence, FDSS | AID 602412 | activation, % at 10 µM | 78% of 600 active;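 active = calcium signal rise, corrected for plate position, at least 3 library SD high, with starting brightness within 5 such deviations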; note: reference of the scale not given here
HEK293 Ca flux – MrgX1 antagonist counter-screen hit in parental HEK293 cells; shares compounds with MrgX1 antag; Fluo-4 calcium fluorescence, FDSS; fluorescence ratio F(max-min)/F0 at 10 µM; 2% of 4,000 active;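 active = duplicate-averaged calcium fluorescence ratio at least three times the standard deviation of buffer wells, a nonspecific response in parental cells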
HEK293 Ca counter – MrgX1 allosteric activator counter-screen hit in parental HEK293 cells | shares compounds with MrgX1 antag | parental HEK293 calcium flux, Fluo-4 fluorescence ratio; stronger effect = higher value | fluorescence ratio F(max-min)/F0 at 10 µM | 0.4% of 4,000 active;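 active = calcium fluorescence ratio, averaged over duplicates, at least 3 SD of the buffer-well ratio, meaning a nonspecific response in receptor-free cells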;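 note: untransfected parental HEK293 lacking MrgX1 used as counterscreen for MrgX1 allosteric activators; fluorescence change taken during the second addition on a kinetic imager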
HEK293 Ca cntr2 – counter-screen for MrgX1 activators: effect in parental HEK293 cells; fluorescence ratio F(max-min)/F0 at 10 µM; Fluo-4 calcium fluorescence (FDSS); stronger effect = higher value; 8.7% of 4,000 active; shares compounds with MrgX1 antag;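 active = calcium fluorescence ratio at least three times the spread of buffer wells, meaning a non-specific response in parental cells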
Numbers without * were called inactive; i = inactive; nt = no result given. Rows were chosen to be rich in hits. Some 3.5% of all compounds tested hit in one or more screens of this group.

SMILES	RGS4 act	MrgX1 PAM	MrgX1 antag	RGS4 block	MrgX1 agonist	MrgX1 ag reconf	HEK293 Ca flux	HEK293 Ca counter	HEK293 Ca cntr2
CN(C)CCOC(c1ccccc1)c1ccccc1	i	i	i	i	i	nt	nt	nt	nt
CC1CCN(c2nc3ccc(C(=O)N4CCN(Cc5ccc6c(c5)OCO6)CC4)cc3s2)CC1	i	i	i	i	i	nt	nt	nt	nt
CCOC(=O)c1nn(-c2ccc(Cl)cc2)c(=O)c(C#N)c1C	i	i	i	i	i	nt	nt	nt	nt
O=C1CCC(C(=O)N2CCCCCC2)CN1Cc1cccc(C(F)(F)F)c1 (stereo not given)	i	i	i	i	i	nt	nt	nt	nt
Cc1ccc(C(=O)NNC(=S)NC(=O)c2ccco2)cc1	i	i	i	i	135*	681%*	i	i	123*
CCOC(=O)c1ccc(NC(=O)C(C)Sc2nc(O)c(-c3ccccc3)c(=O)[nH]2)cc1 (stereo not given)	i	i	i	i	i	nt	nt	nt	nt
CC(C)Oc1ccc(C(=O)CCN2CCOCC2)cc1	i	i	i	i	65*	i	i	i	i
COc1cccc(-n2c(SCC(=O)NCC3CCCO3)nc3c([nH]c4ccccc43)c2=O)c1 (stereo not given)	i	i	i	i	30*	99%*	i	i	i
Cn1c2c(c(=O)n(C)c1=O)[C@@]1(C(=O)Nc3ccccc31)C(C#N)=C(N)O2	i	i	i	i	41*	173%*	i	i	i
O=c1c2ccccc2nc(/C=C/c2ccc(O)cc2)n1CCc1ccccc1	i	i	i	i	i	nt	nt	nt	nt
Cc1cccc(C)c1NC(=O)C(=O)NCCc1c[nH]c2ccccc12	i	i	i	i	41*	i	i	49*	i
COc1ccc(/C=C/C(O)=C2/C(=O)N(C)C3(C)CC2c2ccccc2O3)cc1 (stereo not given)	i	i	i	i	i	nt	nt	nt	nt
O=C(Nc1ccc(Cl)cc1Cl)c1ccc2c(=O)n3c(nc2c1)CCC3	i	i	i	i	85*	462%*	i	i	107*
O=C(/C(=N\O)n1cncn1)c1ccc(Cl)cc1Cl	i	i	i	i	i	nt	nt	nt	nt
Cc1ccc(-c2csc3ncn(CC(=O)N4CCOCC4)c(=O)c23)cc1C	i	i	i	i	32*	135%*	i	i	i
Cc1[nH]c2ccccc2c1-c1nc(N)sc1C	i	i	i	i	38*	i	i	i	i
CS(=O)(=O)Nc1nc2ccccc2[nH]1	i	i	i	i	i	nt	nt	nt	nt
Cc1ccc(-c2csc(N=C(N)N)n2)c(C)c1	i	i	i	i	76*	104%*	i	i	i
Cc1nc(C)c(-c2nnc(-c3ccccc3Cl)o2)cc1C(=O)NN	i	i	i	i	i	nt	nt	nt	nt
Cc1ccc(S(=O)(=O)NCC2(c3ccccc3)CCOCC2)cc1	i	i	i	i	i	nt	nt	nt	nt
CCC(C)NC(=O)C1CCN(S(=O)(=O)c2ccc(-n3cnnn3)cc2)CC1 (stereo not given)	i	i	i	i	i	nt	nt	nt	nt
Cc1ccc(C(=O)NC(=S)NNC(=O)c2ccccc2)cc1	i	i	i	i	78*	492%*	i	i	100*
CN(C)C=Nc1c(Br)cc(Br)c2nonc12	i	i	i	i	40*	162%*	i	i	i
